The record followed here is ChEMBL document CHEMBL4390698, “Targeted delivery of atorvastatin via asialoglycoprotein receptor (ASGPR)” (Bioorg Med Chem, 2019).

Data set [1] has as its target T1, 3-hydroxy-3-methylglutaryl-coenzyme A reductase (Homo sapiens) (UniProt P04035).
T1 sequence (whole entry): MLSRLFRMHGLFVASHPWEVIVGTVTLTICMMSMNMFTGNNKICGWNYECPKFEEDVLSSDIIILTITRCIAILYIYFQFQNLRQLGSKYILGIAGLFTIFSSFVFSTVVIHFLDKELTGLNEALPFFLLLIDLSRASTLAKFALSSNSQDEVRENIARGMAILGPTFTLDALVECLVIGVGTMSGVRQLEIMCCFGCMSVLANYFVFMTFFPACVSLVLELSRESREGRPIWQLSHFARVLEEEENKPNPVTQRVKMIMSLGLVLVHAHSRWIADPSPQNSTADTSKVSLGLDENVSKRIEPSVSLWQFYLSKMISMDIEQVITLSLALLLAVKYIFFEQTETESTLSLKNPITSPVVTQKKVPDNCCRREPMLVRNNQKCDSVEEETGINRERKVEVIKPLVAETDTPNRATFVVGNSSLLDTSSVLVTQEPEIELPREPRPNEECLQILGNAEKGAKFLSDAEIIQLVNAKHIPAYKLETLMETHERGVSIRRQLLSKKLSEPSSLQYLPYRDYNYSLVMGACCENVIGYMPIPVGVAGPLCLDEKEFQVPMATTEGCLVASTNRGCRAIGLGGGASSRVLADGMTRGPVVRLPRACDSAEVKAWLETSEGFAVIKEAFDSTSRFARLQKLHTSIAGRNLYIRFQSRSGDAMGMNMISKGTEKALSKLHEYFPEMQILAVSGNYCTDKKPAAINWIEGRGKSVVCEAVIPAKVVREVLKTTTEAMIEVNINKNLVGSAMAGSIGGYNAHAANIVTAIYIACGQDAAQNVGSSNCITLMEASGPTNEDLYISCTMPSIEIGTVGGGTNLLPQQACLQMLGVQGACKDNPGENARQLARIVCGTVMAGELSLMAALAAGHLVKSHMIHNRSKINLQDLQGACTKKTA
The experiment in a line: Inhibition of HMG CoA reductase (unknown origin) using hydrolyzed product of compound in presence of NADPH incubated for 24 hrs in pH 4.5 PBS followed by incubation in pH 7.4 for 24 hrs in presence of esterase.

The nature of data set [2]: Drug uptake in human Hep3B cells assessed as ASGPR-mediated cellular uptake at 90 uM incubated for 3 hrs in presence of 90 mM GalNac by UV spectrum and mass spectroscopic method relative to atorvastatin. The class given is ADME, cell-based. In outline:
(§1)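 Hep3B cells in EMEM/10% FBS, 37 °C, 5% CO2, seeded 1×10^4 cells/cm2. After 24 h, compound was added from 18 mM stocks to a final 90 μM, with or without 90 mM GalNac co-added, for 3 h. Cells were rinsed, trypsinised and pelleted, then extracted with methanol/DCM. Supernatant was read by UV and mass spectra, and amounts were taken from standard curves.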

A short description of data set [3]: Drug uptake in human Hep3B cells assessed as ASGPR-mediated cellular uptake at 90 uM incubated for 3 hrs by UV spectrum and mass spectroscopic method relative to atorvastatin. Type of data set: ADME, cell-based. In outline: as §1
Data set [4] in a line: Drug metabolism assessed as esterase (unknown origin)-mediated atorvastatin release in pH 7.4 PBS buffer incubated for 3 to 24 hrs by mass spectrometry. As to conditions: human. Type of data set: ADME. In outline:
(§2)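 Porcine liver esterase hydrolysis; DMSO stocks 3.5 mM. pH 7.40 route: stock diluted into PBS pH 7.40 containing 0.5 mg/mL esterase, 37 °C, sampled at 0 h, 3 h and 24 h. pH 4.50 route: PBS pH 4.50 at 37 °C for 24 h, pH raised to 7.40 with NaOH, PBS pH 7.40 containing 1.0 mg/mL esterase added, 37 °C one day. Reactions quenched with DCM; DCM layer analysed by mass spectrometry.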

Data set [5] has as its target T1, 3-hydroxy-3-methylglutaryl-coenzyme A reductase (Homo sapiens). The experiment in a line: Inhibition of HMG CoA reductase in human Hep3G cells assessed as increase in LDL receptor expression at 25 uM incubated for 48 hrs by immunofluorescence method. As to conditions: in the assay text read “Hep3B” for “Hep3G”. The class given is cell-based. In outline: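 Hep3B cells seeded 2×10^5 cells/cm2 and treated 24 h later at 25 μM final (from 10 mM stocks) for 48 h. Harvested cells were stained with anti-LDL receptor primary (1/100, 30 min RT), then goat anti-mouse IgG (1/2000, 30 min RT, dark), and analysed by flow cytometry. Triplicate; two-tailed t test.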

For data set [6] the target is unchanged. Briefly: Inhibition of HMG CoA reductase (unknown origin) in pH 4.5 PBS in presence of NADPH incubated for 10 mins. In outline: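 Commercial HMG-CoA reductase kit, run on conjugates first hydrolysed as in the esterase procedure (pH 7.40 esterase, or pH 4.50 then pH 7.40 esterase). Absorbance at 340 nm was read kinetically for 10 min. Activity was computed from ΔA340/min (sample minus blank) using NADPH ε 6.22 mM⁻¹cm⁻¹ ×2, 0.6 mg/mL enzyme, 12×10^-3 mL enzyme, 0.2 mL total volume and 0.55 cm path.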

Data set [7] is described as follows: Drug metabolism assessed as esterase (unknown origin)-mediated atorvastatin release in pH 4.5 PBS buffer incubated for 3 to 24 hrs by mass spectrometry. As to conditions: human. The class given is ADME. In short, it runs like this: as §2

Each structure is given as a SMILES string. Calls of active or inactive are those of the source. The rule behind the calls is not given here.

`CC(=O)N[C@H]1[C@H](OCCn2cc(COC(=O)C[C@H](O)C[C@H](O)CCn3c(-c4ccc(F)cc4)c(-c4ccccc4)c(C(=O)Nc4ccccc4)c3C(C)C)nn2)O[C@H](CO)[C@H](O)[C@@H]1O`: the inhibition result in data set [1] and in data set [6] was “inactive” in each case. Also, the Drug uptake entry in data set [2] is recorded as “Not Active”. For the same compound, in data set [3], the “fold change (FC)” value came to 1.4. Also, the Drug metabolism result in data set [4] is given as “Metabolite_Detected”. The inhibition entry in data set [5] is “Active”.

For the compound `CC(=O)N[C@H]1[C@H](OCCn2cc(COC(=O)C[C@H]3C[C@@H](CCn4c(-c5ccc(F)cc5)c(-c5ccccc5)c(C(=O)Nc5ccccc5)c4C(C)C)OC(C)(C)O3)nn2)O[C@H](CO)[C@H](O)[C@@H]1O`, the results for the Drug metabolism result in data set [7] and in data set [4] were “Metabolite_Detected” and “Metabolite_Notdetected”, respectively. For the same compound, the inhibition result in data set [1] and in data set [6] was “inactive” in each case. Moreover, in data set [2], the Drug uptake entry is reported as “Not Active”. For the same compound, in data set [3], the “fold change (FC)” value turned out to be 5.1. For the same compound, the inhibition entry in data set [5] is “Active”.

Turning to `CC(C)c1c(C(=O)Nc2ccccc2)c(-c2ccccc2)c(-c2ccc(F)cc2)n1CC[C@@H](O)C[C@@H](O)CC(=O)O`, the inhibition result in data set [5] and in data set [6] was “Active” each time.
